Laboratory results published in the RNAGym collection of RNA variant scans (doi:10.1126/science.aae0568).
Fewer inactive variants are shown than the library holds.

B1: tRNA (parent)
chain: GUUCCGUUGGCGUAAUGGUAACGCGUCUCCCUCCUAAGGAGAAGACUGCGGGUUCGAGUCCCGUACGGAACG

Variants of: B1
Test: yeast fitness relative to wild type (ratio to wild type); higher = fitter; tRNA-Arg(CCU), competitive growth, 37 C, YPD
Outline: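 Amplicons of the tRNA-Arg(CCU) gene were sequenced, 100-nucleotide paired-end, from the start population and from each end population of a pooled yeast competition. The competition, in six parallel replicates, lasted 24 hours in YPD at 37°C. Fitness relative to wild type was calculated from changes in genotype frequencies. Genotypes had to have ≥ 100 starting reads, and estimates < 0.5 were set to 0.5.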

| Variant | yeast fitness |
| --- | --- |
| C5G G18C C62A | ≤ 0.5 |
| C5G G18C G56C | ≤ 0.5 |
| C5G G23A | 0.668 |
| C5G G23A A45U G52C | 0.626 |
| C5G G23A A69C | ≤ 0.5 |
| C5G G23A C34A | 0.723 |
| C5G G23A C61A | 0.529 |
| C5G G23A C61G | ≤ 0.5 |
| C5G G23A G25C | ≤ 0.5 |
| C5G G23A G25C C49U | 0.544 |
| C5G G23A G44C G67U | 0.589 |
| C5G G23A U54A | ≤ 0.5 |
| C5G G23C C31U A37C | ≤ 0.5 |
| C5G G23C C33U A43C | ≤ 0.5 |
| C5G G23C C33U A43C U64A | ≤ 0.5 |
| C5G G23C G48A G67A | 0.567 |
| C5G G25A A42C G68U | ≤ 0.5 |
| C5G G25A A45C | 0.705 |
| C5G G25A C34A C49G G50A | ≤ 0.5 |
| C5G G25A C34G A42U G50C U54C A70C | ≤ 0.5 |
| C5G G25A C46U A69U | 0.576 |
| C5G G25A C46U G50C | 0.593 |
| C5G G25A C46U G50C C66U | ≤ 0.5 |
| C5G G25A C61U | 0.716 |

| Variant | yeast fitness |
| --- | --- |
| C5G G25A C62G | 0.648 |
| C5G G25A G68C | 0.69 |
| C5G G25A U28G G38C C62G C66U | ≤ 0.5 |
| C5G G25A U47C | 0.781 |
| C5G G25A U59G | 0.631 |
| C5G G25C A37G | 0.504 |
| C5G G25C C29G A65U | ≤ 0.5 |
| C5G G25C G44A A69C | ≤ 0.5 |
| C5G G25C G56A | 0.62 |
| C5G G25C U47C | 0.545 |
| C5G G38A A43U G56A | ≤ 0.5 |
| C5G G38A U59C | ≤ 0.5 |
| C5G G38C A69U | ≤ 0.5 |
| C5G G38C G68A | ≤ 0.5 |
| C5G G38C U47G C62U | ≤ 0.5 |
| C5G G39A A43U | 0.575 |
| C5G G39A C46U G67A | ≤ 0.5 |
| C5G G39A U47G C49G A69C | 0.764 |
| C5G G39A U47G C49G C66U A69C | 0.57 |
| C5G G39C | 0.675 |
| C5G G39C A70G | 0.596 |
| C5G G41A | 0.698 |
| C5G G41A A42C G50C A70G | ≤ 0.5 |
| C5G G41C | 0.736 |

| Variant | yeast fitness |
| --- | --- |
| C5G G41C C49U | 0.543 |
| C5G G41C G67C | 0.631 |
| C5G G41C U47A | 0.526 |
| C5G G41C U47G | ≤ 0.5 |
| C5G G41C U54A | ≤ 0.5 |
| C5G G44C | 0.688 |
| C5G G44C C49G A69U | ≤ 0.5 |
| C5G G44C C62U C66U A69C | 0.515 |
| C5G G44C G67U | 1.02 |
| C5G G44C U64C | 0.586 |
| C5G G48A C49G | 0.658 |
| C5G G48A C49U A57G | 0.624 |
| C5G G48A G56C A65G | ≤ 0.5 |
| C5G G48A G68C | 0.653 |
| C5G G48C | 0.758 |
| C5G G48C C49U | 0.622 |
| C5G G48C C49U U54G C66A | 0.682 |
| C5G G48C G56A | 0.544 |
| C5G G48C G67C | 0.573 |
| C5G G50A A69C | 0.571 |
| C5G G50A A69U | 0.742 |
| C5G G50A C55G A65C | 0.551 |
| C5G G50C G51C G56A | ≤ 0.5 |
| C5G G51A G52A | ≤ 0.5 |

| Variant | yeast fitness |
| --- | --- |
| C5G G51C C61G | 0.607 |
| C5G G51C U54A | ≤ 0.5 |
| C5G G51U C55G A65C | ≤ 0.5 |
| C5G G51U G67C | ≤ 0.5 |
| C5G G52A | 0.806 |
| C5G G52A A65G A70U | ≤ 0.5 |
| C5G G52A G56C | ≤ 0.5 |
| C5G G56A C62G | 0.543 |
| C5G G56A G58C | 0.756 |
| C5G G56A U59G | ≤ 0.5 |
| C5G G56C | 0.662 |
| C5G G56C A65C | 0.549 |
| C5G G56C A65U | ≤ 0.5 |
| C5G G58A G67C | 0.687 |
| C5G G58C | 0.859 |
| C5G G67A | 0.86 |
| C5G G67C | 0.99 |
| C5G G68A | 0.716 |
| C5G G68C | 0.826 |
| C5G U7A A15C U28A | ≤ 0.5 |
| C5G U7A A20C | 0.694 |
| C5G U7A A20C C31G C34U C62A | ≤ 0.5 |
| C5G U7A A20C C60U A69U | 0.546 |
| C5G U7A C22U C30A C49G C55U | 0.552 |

| Variant | yeast fitness |
| --- | --- |
| C5G U7A C22U C30A C49G C62G | ≤ 0.5 |
| C5G U7A C27A C29A | ≤ 0.5 |
| C5G U7C | 0.787 |
| C5G U7C A14C G51C | 0.697 |
| C5G U7C A14U C24U C46G C62U C66U | ≤ 0.5 |
| C5G U7C A45U C55G | ≤ 0.5 |
| C5G U7C C11G A43G A65U | ≤ 0.5 |
| C5G U7C C11G C31G | ≤ 0.5 |
| C5G U7C C24G A43C | 0.629 |
| C5G U7C C30U G50C | ≤ 0.5 |
| C5G U7C C49U | 0.524 |
| C5G U7C U8A | 0.56 |
| C5G U7C U26G C60G | ≤ 0.5 |
| C5G U7C U54A G63A | ≤ 0.5 |
| C5G U7G A15G | ≤ 0.5 |
| C5G U7G A36U G41A C49G | ≤ 0.5 |
| C5G U7G C61U | 0.649 |
| C5G U7G G38A A40C G56A C60U C61G | ≤ 0.5 |
| C5G U7G U13A C30A A43C U53C | 0.876 |
| C5G U8A A14G | ≤ 0.5 |
| C5G U8A A36U A42G G50A A57G | ≤ 0.5 |
| C5G U8A C29A U35C | ≤ 0.5 |
| C5G U8A C62A A69U | ≤ 0.5 |
| C5G U8A G39A | ≤ 0.5 |

| Variant | yeast fitness |
| --- | --- |
| C5G U8A G39A C55U A70C | 0.623 |
| C5G U8A G41C U47A C61A G67C | ≤ 0.5 |
| C5G U8A G52C U53A | ≤ 0.5 |
| C5G U8A U28C G51A A69C | ≤ 0.5 |
| C5G U8C | 0.843 |
| C5G U8C A14C C29A C31G U54A | ≤ 0.5 |
| C5G U8C A15G G18C | ≤ 0.5 |
| C5G U8C A21C C33U U59G | ≤ 0.5 |
| C5G U8C A36C A43U | ≤ 0.5 |
| C5G U8C A36G A40C | 0.55 |
| C5G U8C C11A A15G G18A C30G | ≤ 0.5 |
| C5G U8C C11G C31G | ≤ 0.5 |
| C5G U8C C27G C33G U35A C49U | ≤ 0.5 |
| C5G U8C C30U U54A | ≤ 0.5 |
| C5G U8C C55G | ≤ 0.5 |
| C5G U8C C60A G63A | ≤ 0.5 |
| C5G U8C G10C G52A | ≤ 0.5 |
| C5G U8C G12A C46U G68A | ≤ 0.5 |
| C5G U8C G12A U28A A65G | ≤ 0.5 |
| C5G U8C G48C | ≤ 0.5 |
| C5G U8C G56A | 0.723 |
| C5G U8C U47A G68C | ≤ 0.5 |
| C5G U8G | 0.527 |
| C5G U8G A14G A43C G48A | 0.544 |

| Variant | yeast fitness |
| --- | --- |
| C5G U8G C11G C49A G52C | ≤ 0.5 |
| C5G U8G C11G C49U C61G | ≤ 0.5 |
| C5G U13A | 0.906 |
| C5G U13A A20G U35A A40G | ≤ 0.5 |
| C5G U13A A20G U35A A40G G63U | ≤ 0.5 |
| C5G U13A C22G C27U C29G A40U U54C C61G | ≤ 0.5 |
| C5G U13A C22G C29G A40U C62U | ≤ 0.5 |
| C5G U13A C22G C29G A40U U54C C61G | 0.588 |
| C5G U13A C31G G50A A65C | 0.58 |
| C5G U13A C31G G50A A65G | ≤ 0.5 |
| C5G U13A C31G G50A G67A | ≤ 0.5 |
| C5G U13A C31G G50A G67A A69G | ≤ 0.5 |
| C5G U13A G23A G38A G48A C60A | ≤ 0.5 |
| C5G U13A U19A C30U | 0.573 |
| C5G U13A U19A C30U A70U | ≤ 0.5 |
| C5G U13C | 0.875 |
| C5G U13C A20C U32G C46U | 0.703 |
| C5G U13C A20C U32G C46U G58C | ≤ 0.5 |
| C5G U13C A21C | 0.585 |
| C5G U13C A21C G63C A69C | ≤ 0.5 |
| C5G U13C A21C G67A | ≤ 0.5 |
| C5G U13C A21C G68A | ≤ 0.5 |
| C5G U13C A21G C49A | ≤ 0.5 |
